In ChEMBL document CHEMBL6127074, “Isolation and Characterization of the Cyanobacterial Macrolide Glycoside Moorenaside, an Anti-Inflammatory Analogue of Aurisides Targeting the Keap1/Nrf2 Pathway” (J Nat Prod, 2024):
pIC50: −log10 of the molar value. Calls of active or inactive are those of the source. No cut-off for these calls is given here.

Tests used:
KB = assay: Antiproliferative activity against human KB cells; assay type: functional, cell-based
LoVo = assay: Antiproliferative activity against human LoVo cells; assay type: functional, cell-based
[1] = system: Trypanosoma brucei rhodesiense; assay: Antiparasitic activity against Trypanosoma brucei rhodesiense; assay type: functional, organism-based
HEK293 [2] = assay: Activation of Nrf2-ARE pathway in HEK293 cells transfected with firefly luciferase reporter assessed as fold increase in Nrf2 activity at 32 uM incubated for 24 hrs by ARE luciferase reporter gene based microplate reader assay; assay type: cell-based; conditions: Homo sapiens, filed as activator
Outline: (§1)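 HEK293 cells stably carrying an ARE-driven firefly luciferase reporter, grown in DMEM with 10% FBS at 37 °C and 5% CO2, seeded 10,000/well and left overnight. Half-log serial dilutions from 32 μM were added, with tBHQ (10 μM) as positive control and 0.5% DMSO as vehicle. Luminescence was read with BriteLite reagent after 24 h and expressed as fold activity; n = 3.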

HEK293 [3] = assay: Activation of Nrf2-ARE pathway in HEK293 cells transfected with firefly luciferase reporter assessed as fold increase in Nrf2 activity at 10 uM incubated for 24 hrs by ARE luciferase reporter gene based microplate reader assay; assay type: cell-based; conditions: Homo sapiens, filed as activator; outline: as §1
HEK293 [4] = assay: Cytotoxicity against HEK293 ARE-luc cells at 1 to 32 uM incubated for 24 hrs by MTT assay; assay type: toxicity, cell-based; conditions: human, hek293, 24 h, dose 1-32 µM
Outline: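 HEK293 ARE-luc cells seeded 10,000/well and left overnight, then treated with half-log dilutions from 32 μM, tBHQ 10 μM, or 0.5% DMSO for 24 h. Viability was read by MTT; mean ± SD, n = 3.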

RAW264.7 [5] = assay: Cytotoxicity against mouse RAW264.7 cells at 32 uM incubated for 24 hrs by MTT assay; assay type: toxicity, cell-based; conditions: raw264.7, 24 h
Outline: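 RAW264.7 cells seeded 20,000/well and treated for 24 h with half-log dilutions from 32 μM together with LPS 1 μg/mL (0.5% DMSO vehicle). Viability was read by MTT in parallel with the NO assay; mean ± SD, n = 3.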

RAW264.7 [6] = assay: Anti-inflammatory activity in LPS induced mouse RAW264.7 cells assessed as reduction in NO production at 32 uM preincubated for 1 hr followed by LPS stimulation and measured after 24 hrs by Griess reagent based plate reader assay; assay type: functional, cell-based; conditions: time 25.0 hrs
Outline: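 RAW264.7 cells seeded 20,000/well, pretreated 1 h with half-log dilutions from 32 μM (0.5% DMSO vehicle), then stimulated with LPS 1 μg/mL. Unstimulated controls were included. After 24 h the supernatant was mixed with Griess reagent and absorbance read at 540 nm. NO was calculated from a nitrite standard curve. Mean ± SD, n = 3, t-test against DMSO + LPS.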

RAW264.7 [7] = assay: Anti-inflammatory activity in LPS induced mouse RAW264.7 cells assessed as fold increase in Nqo1 transcript level at 32 uM preincubated for 1 hr followed by LPS stimulation and measured after 12 hrs by TaqMan analysis; assay type: functional; conditions: time 13 hrs
Outline: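 RAW264.7 cells seeded 175,000/well, given fresh medium, pretreated 1 h with half-log dilutions from 32 μM (0.5% DMSO vehicle), then stimulated with LPS 1 μg/mL for 12 h. Unstimulated wells were run alongside. RNA was extracted and reverse transcribed with oligo(dT), then measured by TaqMan qPCR for Nqo1 and iNos with actin as the endogenous control. Mean ± SD, n = 3, two-tailed unpaired t-test against DMSO + LPS.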

HCT-116 = assay: Antiproliferative activity against human HCT-116 cells assessed as cell viability at 32 uM incubated for 48 hrs by MTT assay; conditions: HCT-116, 48 h

SMILES: CO[C@@H]1[C@@H](OC)[C@@H](O)[C@H](O[C@H]2C[C@@]3(O)CC(=O)O[C@@](C)(CC/C=C/C=C/Br)C[C@H](O)[C@@H](C)CC[C@H](O3)[C@@H]2C)O[C@H]1C
- pIC50 (KB): 5.37
- pIC50 (LoVo): 4.82

SMILES: CCCCC/C=C/C=C/[C@H]1OC(=O)C[C@@H]2O[C@H](C[C@H](O)C[C@H](C)C[C@@H](O)C1(C)C)C[C@H](O[C@@H]1OC[C@@H](OC)[C@H](O)[C@H]1O)C2(C)C
- pIC50 [1]: 4.96

SMILES: C=CCCC/C=C/C=C/[C@H]1OC(=O)C[C@@H]2O[C@H](C[C@H](O)C[C@H](C)C[C@@H](O)C1(C)C)C[C@H](O[C@@H]1OC[C@@H](OC)[C@H](O)[C@H]1O)C2(C)C
- pIC50 [1]: 4.96

SMILES: CO[C@@H]1[C@@H](O)[C@@H](OC)[C@H](O[C@@H]2C[C@H]3O[C@@](O)(C2)[C@H](C)C(=O)O[C@@H](/C=C/C=C/Br)C/C(C)=C/C(=O)C3(C)C)O[C@H]1C
- fold change (FC) (HEK293 [2]): 7.7
- fold change (FC) (HEK293 [3]): 2.5
- Activity (HEK293 [4]): Non-Toxic
- Activity (RAW264.7 [5]): Non-Toxic
- Activity (RAW264.7 [6]): Active
- fold change (FC) (RAW264.7 [7]): 5
- viability at 32 µM (HCT-116): 55%
